Test results taken from ChEMBL document CHEMBL1137782, “Identification of peptide substrate and small molecule inhibitors of testis-specific serine/threonine kinase1 (TSSK1) by the developed assays” (J Med Chem, 2009).

T1: Testis-specific serine/threonine-protein kinase 1 (Homo sapiens, UniProt Q9BXA7)
T1 sequence (Q9BXA7 whole entry): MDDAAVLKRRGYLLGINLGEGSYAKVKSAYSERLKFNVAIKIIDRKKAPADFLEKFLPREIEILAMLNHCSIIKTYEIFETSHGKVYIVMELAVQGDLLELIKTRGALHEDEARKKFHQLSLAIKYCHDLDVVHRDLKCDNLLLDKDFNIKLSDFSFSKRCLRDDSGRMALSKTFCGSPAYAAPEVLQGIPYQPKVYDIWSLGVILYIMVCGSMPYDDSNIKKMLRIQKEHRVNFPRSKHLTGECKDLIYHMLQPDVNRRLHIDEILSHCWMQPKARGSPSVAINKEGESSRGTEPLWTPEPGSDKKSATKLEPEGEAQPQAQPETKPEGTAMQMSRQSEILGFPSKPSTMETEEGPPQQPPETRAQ

T2: Testis-specific serine/threonine-protein kinase 1 (Homo sapiens) (UniProt Q9BXA7)
T2 sequence (whole entry): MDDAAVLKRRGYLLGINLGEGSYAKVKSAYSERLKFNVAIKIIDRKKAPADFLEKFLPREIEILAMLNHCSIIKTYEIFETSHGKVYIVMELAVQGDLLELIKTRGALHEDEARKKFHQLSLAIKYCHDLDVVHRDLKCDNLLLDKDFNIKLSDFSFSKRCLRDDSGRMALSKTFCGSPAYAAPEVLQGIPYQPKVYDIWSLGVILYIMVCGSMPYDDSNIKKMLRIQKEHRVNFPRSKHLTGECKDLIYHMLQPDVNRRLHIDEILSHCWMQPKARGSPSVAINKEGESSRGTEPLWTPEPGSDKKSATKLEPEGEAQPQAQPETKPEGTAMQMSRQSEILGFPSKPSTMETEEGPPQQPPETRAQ


What was measured:
[1] = target: T1, Testis-specific serine/threonine-protein kinase 1; test: Inhibition of TSSK1-catalyzed phosphorylation of AALVRQMSVAFFFK substrate by LC-MS based HTP assay in presence of Pep8-(O2)
How it was run: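 TSSK1 reaction at final 75 ng/well enzyme, 10 μM Pep8, 25 μM ATP in Tris-HCl/MgCl2/BSA/DTT buffer, 90 min at 37 °C. Acetonitrile quench carried 7 μM sulfone internal standard Pep8-P(O2). After 15000g spin, C18 HPLC-MS analysis. Pep8-P concentration calculated from its peak area relative to the internal standard using a normalization factor, and IC50 derived from that.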

[2] = target: T1, Testis-specific serine/threonine-protein kinase 1; test: Inhibition of TSSK1-catalyzed phosphorylation of AALVRQMSVAFFFK substrate by luminescent kinase assay
How it was run: (§1)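 Luminescent Kinase-Glo read-out of ATP left after reaction. Buffer 40 mM Tris-HCl, 20 mM MgCl2, 0.1 mg/mL BSA, 2 mM DTT. Final 0.5 μg/well TSSK1, 10 μM Pep8 peptide, 1.5 μM ATP. Incubated 2 h at 37 °C, then an equal volume of Kinase-Glo added for 10 min at room temperature before luminescence (RLU) reading. Controls lacked peptide or lacked TSSK1; staurosporine 100 μM as positive control.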

[3] = target: T2, Testis-specific serine/threonine-protein kinase 1 (Homo sapiens); test: Inhibition of TSSK1-catalyzed phosphorylation of AALVRQMSVAFFFK substrate at 20 uM by luminescent kinase assay; how it was run: as §1
[4] = target: T1, Testis-specific serine/threonine-protein kinase 1; test: Inhibition of TSSK1-catalyzed phosphorylation of AALVRQMSVAFFFK substrate by LC-MS based HTP assay in absence of Pep8-(O2)
How it was run: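 End-point LC-MS read-out of phosphorylated Pep8 (Pep8-P). Reaction in 40 mM Tris-HCl, 20 mM MgCl2, 0.1 mg/mL BSA, 2 mM DTT with final 75 ng/well TSSK1, 10 μM Pep8, 25 μM ATP, run 90 min at 37 °C. Quenched with acetonitrile, spun 15000g 10 min, then analysed by C18 HPLC-MS using formic acid/acetonitrile gradient. IC50 taken from Pep8-P peak area with no internal standard.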

[5] = substrate: CSCC[C@H](NC(=O)[C@H](CCC(N)=O)NC(=O)[C@H](CCCNC(=N)N)NC(=O)[C@@H](NC(=O)[C@H](CC(C)C)NC(=O)[C@H](C)NC(=O)[C@H](C)N)C(C)C)C(=O)N[C@@H](CO)C(=O)N[C@H](C(=O)N[C@@H](C)C(=O)N[C@@H](Cc1ccccc1)C(=O)N[C@@H](Cc1ccccc1)C(=O)N[C@@H](Cc1ccccc1)C(=O)N[C@@H](CCCCN)C(=O)O)C(C)C; test: (§2) Activity at TSSK1 by Michaelis-Menten plot
How it was run: (§3)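 Enzyme time courses quantified phosphorylated Pep8 by LC-MS. ATP was varied 3.13–200 μM with Pep8 at 30 μM, or Pep8 0–40 μM with ATP at 200 μM. Reactions were quenched with acetonitrile containing 7 μM sulfone internal standard. Initial velocities were taken in duplicate and fitted to Michaelis-Menten by nonlinear least squares.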

[6] = substrate: Nc1ncnc2c1ncn2[C@@H]1O[C@H](COP(=O)(O)OP(=O)(O)OP(=O)(O)O)[C@@H](O)[C@H]1O; test: as §2; how it was run: as §3

Row | Molecule | IC50 [1] [µM] | inhibition [3] [%] | further results
1 | CC(=O)Nc1ccc(-c2nc3cc4[nH]c(=O)c(C)nc4cc3n2CCCc2ccccc2)cc1 | 98 | – | –
2 | O=C(c1ccc(-c2ccc(C(=O)C(O)O)cc2)cc1)C(O)O | – | > 40 | IC50 [2]: 43.2 µM
3 | CCCCCCCn1c(-c2ccc(O)c(O)c2)nc2cc3[nH]c(=O)c(C(C)C)nc3cc21 | 72 | – | –
4 | CCCc1cc(=O)oc2cc3c(c(O)c12)C(=O)CC(C)O3 (stereo not drawn) | – | > 40 | IC50 [2]: 38.7 µM
5 | C=CC(=O)Oc1cc(O)c2c(CCC)cc(=O)oc2c1 | – | > 40 | –
6 | Cc1c(Cc2ccccc2)c(=O)oc2cc(O)cc(O)c12 | – | > 40 | –
7 | O=C(c1ccc(-c2ccc(C(=O)C(O)S(=O)(=O)O)cc2)cc1)C(O)S(=O)(=O)O (stereo not drawn) | 19.1 | – | IC50 [2]: 24.8 µM; IC50 [4]: 14.4 µM
8 | CCCc1c(Cl)c(=O)oc2cc(O)cc(O)c12 | – | > 40 | –
9 | CC(C)C[C@H](CC(=O)N[C@H](CCC(N)=O)C(=O)O)NC(=O)c1cc(Cl)ccc1N | – | > 40 | –
10 | O=c1oc2cc(O)cc(O)c2c2c1CCCC2 | – | > 40 | –
11 | CC(C)c1nc2cc3c(cc2[nH]c1=O)nc(-c1ccc(C(=O)O)cc1)n3CCCc1ccccc1 | 38 | – | –
12 | CCc1cc(=O)oc2cc3c(c(O)c12)C(=O)CC(C)O3 (stereo not drawn) | – | > 40 | –
13 | Testis-specific serine/threonine-protein kinase 1 (Homo sapiens), Q9BXA7 (protein) MDDAAVLKRRGYLLGINLGEGSYAKVKSAYSERLKFNVAIKIIDRKKAPADFLEKFLPREIEILAMLNHCSIIKTYEIFETSHGKVYIVMELAVQGDLLELIKTRGALHEDEARKKFHQLSLAIKYCHDLDVVHRDLKCDNLLLDKDFNIKLSDFSFSKRCLRDDSGRMALSKTFCGSPAYAAPEVLQGIPYQPKVYDIWSLGVILYIMVCGSMPYDDSNIKKMLRIQKEHRVNFPRSKHLTGECKDLIYHMLQPDVNRRLHIDEILSHCWMQPKARGSPSVAINKEGESSRGTEPLWTPEPGSDKKSATKLEPEGEAQPQAQPETKPEGTAMQMSRQSEILGFPSKPSTMETEEGPPQQPPETRAQ | – | – | Km [5]: 25.2 µM; Km [6]: 50.5 µM
